Series [1] relates to BT-474. Description: Inhibition of colony formation in human BT-474 cells at 0.1 to 10 uM incubated for 14 days by replacing culture medium for every 2 days by crystal violet staining based assay. As to conditions: dose 0.1-10 µM, time 14.0 day. The format is functional, cell-based. In a few lines:
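BT474 cells cultured 14 days with compound. Medium plus compound was replaced every 2 days. Viable cells were then stained with 0.5% crystal violet.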

The test system of series [2] is PC-3. Description: Antiproliferative activity against human PC-3 cells assessed as inhibition of cell growth measured after 5 days by IncuCyte zoom live cell analysis. Type of series: functional. As to conditions: PC-3, 120 h, time 5 day. The method in brief:
(§1)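 Cells grown in DMEM with 10% FBS at 37 °C, 5% CO₂. Seeded at 1–3 × 10³ cells/well in triplicate with serial compound dilutions for 5 days. Growth was taken as confluence from IncuCyte phase-contrast images of live cells. Three independent experiments.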

The test system of series [3] is MDA-MB-468. The series can be described thus: Antiproliferative activity against human MDA-MB-468 cells assessed as cell growth by measured after 5 days by IncuCyte zoom live cell analysis. The format is functional. As to conditions: MDA-MB-468, 120 h, time 5 day. In a few lines:
as §1

The nature of series [4]: Cmax in Swiss albino mouse at 75 mg/kg, ip administered as single dose measured upto 12 hrs by LC-MS/MS analysis. Type of series: ADME, organism-based. To be noted: in vivo. Also noted: route intraperitoneal, dose 75 mg/kg, time <=12. In a few lines: (§2)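 Male Swiss Albino mice, single IP dose of HCl salt in 5% DMA/5% Solutol HS-15/90% normal saline. Plasma (~60 μL) drawn from three mice per time point at 0.5, 1, 2, 4, 8 and 12 h. Samples were held below −70 °C and quantified by LC–MS/MS (LLOQ 10.18 ng/mL). Parameters come from non-compartmental analysis of mean concentrations.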

The nature of series [5]: Tmax in Swiss albino mouse at 75 mg/kg, ip administered as single dose measured upto 12 hrs by LC-MS/MS analysis. Type of series: ADME, organism-based. To be noted: in vivo. In a few lines:
as §2

The nature of series [6]: Drug exposure in Swiss albino mouse plasma at 75 mg/kg, ip administered as single dose measured upto 12 hrs by LC-MS/MS analysis. Type of series: ADME, organism-based. As to conditions: in vivo. The method in brief:
as §2

A short description of series [7]: AUC in Swiss albino mouse at 75 mg/kg, ip administered as single dose measured upto 12 hrs post injection by LC-MS/MS analysis. The format is ADME, organism-based. Also noted: route intraperitoneal, dose 75 mg/kg, time <=12. To be noted: in vivo. The method in brief:
as §2

The nature of series [8]: Toxicity in immunocompromised NU/J mouse xenografted with human PC-3 cells assessed as body weight loss at 75 mg/kg, ip administered once daily for 22 days. Type of series: organism-based. To be noted: in vivo, 528 h, time 22 day. The method in brief: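 Male NU/J nude mice, 6 weeks old, engrafted with PC-3 cells. Randomized at ~100 mm³ tumors to vehicle (n = 6) or 75 mg/kg IP once daily (n = 7) for 22 days. Body weight compared at study start and end. Unblinded.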
In general terms: In xenograft studies the graft and the host belong to different species.

Activity calls are given as the source filed them. The rule behind the calls is not given here.

On to `Cc1ncsc1-c1ccc(CNC(=O)[C@@H]2C[C@@H](O)CN2C(=O)[C@@H](NC(=O)CCCCCCCCCCC(=O)N2CCN(CC[C@H](NC(=O)C3(N)CCN(c4ncnc5[nH]ccc45)CC3)c3ccc(Cl)cc3)CC2)C(C)(C)C)cc1`, for which, in series [1], the inhibition entry is “Active”. Besides, the GI50 (commonly the concentration at which growth is held to half of that of the control) in series [2] came out at 800 nM; in series [3], 1000 nM. For the same compound, the peak level in series [4] (Cmax) was 7 µM. Besides, the Tmax (as a rule, the time at which the peak concentration occurs) in series [5] worked out at 2 h. For the same compound, the Activity was 3.7 µM in series [6] and “Non-Toxic” in series [8]. The AUC (commonly the area under the concentration-time curve, a measure of exposure) in series [7] came to 63600 ng·h/mL.

The record behind these values is ChEMBL document CHEMBL5046272, “Discovery of Potent, Selective, and In Vivo Efficacious AKT Kinase Protein Degraders via Structure-Activity Relationship Studies” (J Med Chem, 2022).
